Measurements: ChEMBL document CHEMBL3603756, “Synthesis and apoptotic activity of new pyrazole derivatives in cancer cell lines” (2015)
Active and inactive are the calls of the source. No cut-off for these calls is given here.

How the values were obtained:
THP-1 [1] = experiment: Cytotoxicity against human THP1 cells assessed as cell viability at 12.5 ug/ml incubated for 24 hrs by MTS assay; format: functional; conditions: THP-1, 24 h, read-out: Activity
Outline: (§1)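 Cells were held at 37 °C, 5% CO2 in humid air. HEp-2 (5 x 10³/well) and HCT-8 (7 x 10³/well) grew in DMEM + 10% heat-inactivated FBS and got compound (binary dilutions) 24 h after seeding. THP-1 (5 x 10³ cells, RPMI-1640 + 10% FBS) were added directly to the dilutions. Exposure lasted 24 h. MTS (CellTiter 96 AQueous One) read-out was absorbance at 490 nm.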

THP-1 [2] = experiment: Cytotoxicity against human THP1 cells assessed as cell viability at 25 ug/ml incubated for 24 hrs by MTS assay; format: functional; conditions: THP-1, 24 h, read-out: Activity; outline: as §1
THP-1 [3] = experiment: Cytotoxicity against human THP1 cells assessed as cell viability at 50 ug/ml incubated for 24 hrs by MTS assay; format: functional; conditions: THP-1, 24 h, read-out: Activity; outline: as §1
[4] = Cytotoxicity against human HCT8 cells assessed as cell viability at 12.5 ug/ml incubated for 24 hrs by MTS assay; format: functional; conditions: HCT-8, 24 h, read-out: Activity; outline: as §1
[5] = Cytotoxicity against human HCT8 cells assessed as cell viability at 25 ug/ml incubated for 24 hrs by MTS assay; format: functional; conditions: HCT-8, 24 h, read-out: Activity; outline: as §1
[6] = Cytotoxicity against human HCT8 cells assessed as cell viability at 50 ug/ml incubated for 24 hrs by MTS assay; format: functional; conditions: HCT-8, 24 h, read-out: Activity; outline: as §1
[7] = Cytotoxicity against human Hep2 cells assessed as cell viability at 12.5 ug/ml incubated for 24 hrs by MTS assay; format: functional; conditions: HEp-2, 24 h, read-out: Activity; outline: as §1
[8] = Cytotoxicity against human Hep2 cells assessed as cell viability at 25 ug/ml incubated for 24 hrs by MTS assay; format: functional; conditions: HEp-2, 24 h, read-out: Activity; outline: as §1
[9] = Cytotoxicity against human Hep2 cells assessed as cell viability at 50 ug/ml incubated for 24 hrs by MTS assay; format: functional; conditions: HEp-2, 24 h, read-out: Activity; outline: as §1
HCT-8 [10] = experiment: Induction of apoptosis in human HCT8 cells assessed necrosis level at 50 ug/ml incubated for 24 hrs by annexin V-FITC and propidium iodide staining based flow cytometry (reference value: 1.12%); format: functional
HCT-8 [11] = experiment: Induction of apoptosis in human HCT8 cells assessed early apoptosis level at 50 ug/ml incubated for 24 hrs by annexin V-FITC and propidium iodide staining based flow cytometry (reference value: 0.75%); format: functional
HCT-8 [12] = experiment: Induction of apoptosis in human HCT8 cells assessed late apoptosis level at 50 ug/ml incubated for 24 hrs by annexin V-FITC and propidium iodide staining based flow cytometry (reference value: 4.8%); format: functional
HCT-8 [13] = experiment: Induction of apoptosis in human HCT8 cells assessed viable cells level at 50 ug/ml incubated for 24 hrs by annexin V-FITC and propidium iodide staining based flow cytometry (reference value: 93.3%); format: functional
HEp-2 [14] = experiment: Induction of cell cycle arrest in human Hep2 cells assessed accumulation at G2/M phase incubated for 24 hrs by propidium iodide staining based flow cytometry; format: functional
HEp-2 [15] = experiment: Induction of cell cycle arrest in human Hep2 cells assessed accumulation at G0/G1 phase at 10 ug/ml incubated for 24 hrs by propidium iodide staining based flow cytometry (reference value: 74.51%); format: functional
HEp-2 [16] = experiment: Induction of cell cycle arrest in human Hep2 cells assessed accumulation at G0/G1 phase at 50 ug/ml incubated for 24 hrs by propidium iodide staining based flow cytometry (reference value: 74.51%); format: functional
HEp-2 [17] = experiment: Induction of cell cycle arrest in human Hep2 cells assessed accumulation at S phase at 10 ug/ml incubated for 24 hrs by propidium iodide staining based flow cytometry (reference value: 21.06%); format: functional
HEp-2 [18] = experiment: Induction of cell cycle arrest in human Hep2 cells assessed accumulation at S phase at 50 ug/ml incubated for 24 hrs by propidium iodide staining based flow cytometry (reference value: 21.06%); format: functional
HEp-2 [19] = experiment: Induction of cell cycle arrest in human Hep2 cells assessed accumulation at G2/M phase at 10 ug/ml incubated for 24 hrs by propidium iodide staining based flow cytometry (reference value: 7.82%); format: functional
HEp-2 [20] = experiment: Induction of cell cycle arrest in human Hep2 cells assessed accumulation at G2/M phase at 50 ug/ml incubated for 24 hrs by propidium iodide staining based flow cytometry (reference value: 7.82%); format: functional
[21] = Reduction in PRKAA1 gene expression in human Hep2 cells at 10 ug/ml incubated for 24 hrs by real-time PCR method; format: functional, cell-based; conditions: HEp-2
Outline: (§2)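 HEp-2 cells were treated 24 h at 10 or 50 µg/mL. Total RNA was extracted with Trizol, and 2 µg was reverse-transcribed. 50 ng cDNA went into TaqMan real-time PCR with beta-actin as endogenous control. Relative expression was calculated by the ∆∆CT method. Each experiment was run three times.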

[22] = Reduction in PRKAA1 gene expression in human Hep2 cells at 50 ug/ml incubated for 24 hrs by real-time PCR method; format: functional, cell-based; conditions: HEp-2; outline: as §2
[23] = Reduction in PRKAA2 gene expression in human Hep2 cells at 10 ug/ml incubated for 24 hrs by real-time PCR method; format: functional, cell-based; conditions: HEp-2; outline: as §2
[24] = Reduction in PRKAA2 gene expression in human Hep2 cells at 50 ug/ml incubated for 24 hrs by real-time PCR method; format: functional, cell-based; conditions: HEp-2; outline: as §2
HEp-2 [25] = experiment: Increase in cyclin B gene expression in human Hep2 cells at 50 ug/ml incubated for 24 hrs by real-time PCR method; format: functional, cell-based; outline: as §2
HEp-2 [26] = experiment: Increase in cyclin B gene expression in human Hep2 cells at 10 ug/ml incubated for 24 hrs by real-time PCR method; format: functional, cell-based; outline: as §2

In the case of `Cn1cc(C(=O)NC(=S)Nc2ccccc2Br)cn1`, the viability at 12.5 µg/mL (THP-1 [1]) was 98%, the viability at 25 µg/mL (THP-1 [2]) was 59.4% and the viability at 50 µg/mL (THP-1 [3]) was 31.9%. The viability at 12.5 µg/mL [4] was 100%, the viability at 25 µg/mL [5] was 100% and the viability at 50 µg/mL [6] was 91.5%. For the same compound, the viability at 12.5 µg/mL [7] was 100%, the viability at 25 µg/mL [8] was 100% and the viability at 50 µg/mL [9] was 80%. It also gave an Activity (HCT-8 [10]) of 1.87%, an Activity (HCT-8 [11]) of 1.23% and an Activity (HCT-8 [12]) of 5.41%. The Activity (HCT-8 [13]) was 91.5%, the Activity (HEp-2 [14]) was “Dose-dependent effect” and the Activity (HEp-2 [15]) was 74.41%. The Activity (HEp-2 [16]) was 70.17%, the Activity (HEp-2 [17]) was 19.09% and the Activity (HEp-2 [18]) was 21.87%. For the same compound, the Activity (HEp-2 [19]) was 10.28%, the Activity (HEp-2 [20]) was 15.93% and the Activity [21] was “inactive”. For the same compound, the Activity [22] was “inactive”, the Activity [23] was “inactive” and the Activity [24] was “inactive”. For the same compound, the Activity (HEp-2 [25]) was “Active” and the Activity (HEp-2 [26]) was “Active”.
